Reference: article PMC7722202 (Angewandte Chemie (International ed. in English), 2020)

Legend:
HeLa cells [1] = assay type: cell-based, human
[2] = Hydrodynamic diameter by dynamic light scattering; assay type: physicochemical; conditions: DLS; nanoparticles via photo-PISA at solids content of 15 wt.%
HeLa cells [3] = assay: Mitochondrial membrane potential with JC-1 probe, live-cell confocal microscopy; assay type: cell-based, human; conditions: 2 μM JC-1 probe, excitation 488 nm, NP5 after 30 min incubation
Summary of the method: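 Live HeLa cells were exposed to the test peptide materials for set times, then stained with 2 μM JC-1 followed by Hoechst 33342 before imaging. Confocal microscopy, both channels excited at 488 nm: monomer green at 510–550 nm, J-aggregate red at 585–649 nm; nuclei at ex 405/em 420–480 nm. Green and red fluorescence were compared. CCCP was run alongside.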

Substance | cytotoxicity in HeLa cells (HeLa cells [1]) | Dh (hydrodynamic diameter) [2] [nm] | red fluorescence of JC-1 J-aggregates (mitochondrial membrane potential) (HeLa cells [3])
poly[(KLAAm10-co-DMA30)-b-(DAAm280-co-DMA120)] [NP3] | dose-dependent cytotoxicity | 105 | –
poly[(KLAAm10-co-DMA10)-b-(DAAm280-co-DMA120)] [NP5] | – | – | almost no red emission
